Data reported in the EternaBench riboswitch data.

Test system: MS2 coat protein
Assay: apparent Kd, MS2 coat protein; higher = weaker binding; RNA-MaP array; FMN 200 µM where present
Procedure, shortened: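 Stalled E. coli RNA polymerase transcribed each design on Illumina sequencing-chip clusters. The clusters were titrated with SNAP-549-labelled MS2 coat protein, starting at 0.7 or 1.5 nM and doubling up to 3 µM, first without ligand and then with constant ligand, in 100 mM Tris-HCl pH 7.5, 80 mM KCl, 4 mM MgCl2, BSA, DTT, yeast tRNA and Tween-20. Green signal was normalised to red-channel RNA signal and to the control-cluster median Fmax. The apparent Kd is the median of filtered binding-curve fits made for each cluster.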

[1] = designed as: OFF switch for flavin mononucleotide, no ligand
[2] = ligand present: flavin mononucleotide, designed as: OFF switch for flavin mononucleotide
[3] = designed as: ON switch for flavin mononucleotide, no ligand
[4] = ligand present: flavin mononucleotide, designed as: ON switch for flavin mononucleotide

Sequence | apparent Kd [1] [nM] | apparent Kd [2] [nM] | apparent Kd [3] [nM] | apparent Kd [4] [nM]
ACAUGCAAGUAGAAGGUCGGAUAUUUUGAUAACGAAGGAUAUACAGAAUCAUAUCCACAUGAUAACAUGAGGAUCACCCAUGUA | 15.2 | 15 | – | –
ACAUGCAUAGCGAUAUGAUCGAGAGAUCAUGUCGCUAAAAUUAGAAGGACAUGAGGAUCACCCAUGUAGGAUAUGGGAGCAUGA | – | – | 39.9 | 10.3
ACAUGCAUAGCGAUAUGAUCGAGAGAUCAUGUCGCUAAAGUUAGAAGGACAUGAGGAUCACCCAUGUAGGAUAUGGGAGCAUGA | – | – | 43.1 | 9.96
ACAUGCAUAGCGAUAUGAUCGAGAGAUCAUGUCGCUUAAAAUAGAAGGACAUGAGGAUCACCCAUGUAGGAUAUGGGAGCAUGA | – | – | 25.8 | 11.7
ACAUGCGGAUGAGGAUAUUCAUCCAUGAGGAUAGAAGAAGGCAUACAUGAGGAUCACCCAUGUAUACACAUGAGGAUCCCUUAU | 59 | 137 | – | –
ACAUGGAAUACAGGAUAUGUAAGUUUUAAGUAGAUUGGUUAUUACUUUACAACAGAAGGGUAAUACAUGAGGAUCACCCAUGUA | – | – | 19.1 | 16
ACAUGGAAUACAGGAUAUGUAAGUUUUAAGUGGAUUGGUUAUUACUUUACAACAGAAGGGUAAUACAUGAGGAUCACCCAUGUA | – | – | 30.1 | 25.3
ACAUUGCGAGGAUAUACAUGAGGAUCACCCAUGUGGUGGCAGAUACGGUAGGGCUAGUGUAGAAGGUGUCAUGG | 528 | 435 | – | –
ACAUUGUGAGGAUAUCCGAAGAAGGUCCGGAAGGUUCGGGUGGAGAAGGCACAUGAGGAUCACCCAUGUGUGGG | 51.8 | 137 | – | –
ACAUUGUUAGGAUAUGCUGCUCGUCACUUGCGUGAUGAGUAGCAGAAGGAACAUGAGGAUCACCCAUGUAAAAA | 33.1 | 44.3 | – | –
ACAUUGUUAGGAUAUGCUGCUCGUCACUUGCGUGAUGAGUAGCAGAAGGAACAUGAGGAUCACCCAUGUAAAGA | 33.7 | 56.1 | – | –
ACAUUUAAUACAGGAUAUGUUAGUAUACAGUAGAUUGGUUAUUACACAACAACAGAAGGGUAGUACAUGAGGAUCACCCAUGUA | – | – | 15.6 | 12.1
ACCGAAUGAACAUGAGGAUCACCCAUGUACACGAAAGUGAAUGAGGAUAUCGAUAGCAAAGCUAUCGAGAAGGCAUGGGUCGGU | – | – | 565 | 144
ACCGGCGCUUACAUGAGGAUCACCCAUGUGCGCACUCGGGCACAGGAUAUCCAUGGUAAGUAUCGGGAGAAGGGUGAGAAGAAU | – | – | 163 | 309
ACGACGAAAGUCGAACGAUGAUCGAGAAGGACAUGAGGAUCACCCAUGUUCCGUGUAACACGCAUGUAGGAUAUCGAUCAUCGA | 5.17 | 11.4 | – | –
ACGACGAAAGUCGAACGAUGUAGCAGAAGGACAUGAGGAUCACCCAUGUCAGCUGUAACAGCCAUGUAGGAUAUGCUACAUCGU | 4.29 | 5.41 | – | –
ACGCCUCCUGUCAGGAUAUGCAUCGGGCUUCCGCAGCAGAAGGGACAUGAGGAUCACCCAUGUCAAAUAAAAUC | 17.6 | 58.3 | – | –
ACGGCAAUCGAAGGAUAUGGUUACAUGAGGAUCACCCAUGUCUAGGGUCUAAUUAGGUAUAACUACCAGAAGGUCGAAGGCCUA | 67.6 | 72.5 | – | –
ACGGCUAACCCAGUUUAAAUCUCAAGAAGGGUACACUGGGCAAGGUACAUGAGGAUCACCCAUGUACAGGAUAUUGAGAUGAGA | 25.6 | 45.4 | – | –
ACGGCUGUCAGAGGAUAUGGUUACAUGAGGAUCACCCAUGUCAAGGGUCUAACUAAGUAUAGCUACUAGAAGGCUGAUGGCCGA | 158 | 107 | – | –
ACGGCUGUCAGAGGAUAUGGUUACAUGAGGAUCACCCAUGUCAAGGGUCUAAUUAAGUAUAACUACUAGAAGGCUGAUGGCCUA | 263 | 144 | – | –
ACGUAUAGAGGAUAUAGUGAAUAUUACAUGAGGAUCACCCAUGUUCUUCAAAGUAUAUUUCUAGAAGGCUAAUGAA | 35 | 92.7 | – | –
ACGUGACGGAGCGCGAGUGGACGGAGAAGGCAGACAUGAGGAUCACCCAUGUGAGCCUGCUAUUCUGAGGAUAUCCGUCCGCAC | 32.5 | 203 | – | –
ACGUGACGUUAGGAUAUUAACUACCUGCCAUCUUAAGAAGGAACGACAUGAGGAUCACCCAUGUGAAUCCGCGA | 26.7 | 27 | – | –
ACGUGUAAUACAGGAUAUGUAUUGGAUUAAUCAACCAGUUAUUAAGUAACGACAGAAGGGUAUACAUGAGGAUCACCCAUGUUA | 24.2 | 20.2 | – | –
ACGUGUCGUGUAGGAUAUGACACAGGAAACUGGUCAGAAGGACAUGAGGAUCACCCAUGUAAAAUGUUCAAGAAUAACGUAUGC | 43.3 | 108 | – | –
ACGUGUUAUACAGGAUAUGUUUAGGUACAAUCAUCCAGAUAUUAAUUUAUAACAGAAGGGUAAACAUGAGGAUCACCCAUGUCA | 18.4 | 15.1 | – | –
ACUAGAUGAGGAUAUGCAUAUUUUCGUGUUCUUCUAGGUUAACAUGAGGAUCACCCAUGUAGAAGGCGUCUAUG | 21.1 | 47.6 | – | –

Sequence | apparent Kd [1] [nM] | apparent Kd [2] [nM] | apparent Kd [3] [nM] | apparent Kd [4] [nM]
ACUAUACGAGGAUAUACUGUCAGUACUCAGAGGUUAAUGUGACAUGAGGAUCACCCAUGUAGAAGGCGUUUACU | 28.9 | 31.3 | – | –
ACUCGAUUUUUGGGUUUACUAUAUGAGGAUAUCAUACAUCUAUACAUGAGGAUCACCCAUGUUACUGAGAAGGCAUAUAUAAUA | – | – | 17.3 | 6.77
ACUGGUCAAGGAUAUACAAUCGUGCUUCGGCACGUAAGAUCACAUGAGGAUCACCCAUGUAGAAGGUGACCAGU | 38.6 | 470 | – | –
ACUUCUAAGCAGAAGGCAGUCAUAGCAUUCGUCAUGUAGACAUGAGGAUCACCCAUGUAUAGUGCUGAGGAUAUGCUUGGAUAG | 11.8 | 10.7 | – | –
ACUUGCUUGCAGAAGGGUGACAUGAGGAUCACCCAUGUAGCGGGCCGGCUUAAAGUCAGCGCGCCACAGGAUAUGCAGGCCUCG | – | – | 14.2 | 35.1
ACUUUAGUAUCACAUGUAUUACAUGAGGAUCACCCAUGUUACUAGGAUAUGUAUUAGAAUUUACAACAGAAGGAGUAAGAAUGU | 8.17 | 9.83 | – | –
ACUUUAUUUGAGAAGGUGAAGUGGAAACAUGAGGAUCACCCAUGUAAUAGGAAGCCUAUUUUUAUCAAGGAUAUCAAAUAAAGA | – | – | 7.89 | 7.86
ACUUUGUUUGAGAAGGUGAAGUGGAAACAUGAGGAUCACCCAUGUAUUAGGAAGCCUGGUUUUGUCAAGGAUAUCGGGUAAAGA | – | – | 12 | 10.1
AGAAAACAUGAGGAUCACCCAUGUAGAAAUAUGGGAGGAUAUACAAAGACGAAAGUCGAGGUAGAAGGCCUAAAGA | – | – | 100 | 23.4
AGAAAACAUGAGGAUCACCCAUGUCAAGCUAAUCAAGGAUAUGGGUCGGGAAAUCCCGCACCAGAAGGUGAAAUGC | – | – | 123 | 24.5
AGAAACAGAGGAUAUCGCGGACAGCACAUGAGGAUCACCCAUGUGAUGCUCCGCGGGCCGCGAGAAGGCUGAAAUG | 15.1 | 36.8 | – | –
AGAAACUACGAGAAGGACAUGUGGUCCAAAAGAAACAUGAGGAUCACCCAUGUAGGAUAUCGUAGUUUCAGGAUCGUGAGAUCA | 280 | 56.8 | – | –
AGAAACUACGAGAAGGACAUGUGGUCCUUCCAAAACAUGAGGAUCACCCAUGUAGGAUAUCGUAGUUUCAGGAUCGUGAGAUCA | 11.5 | 4.61 | – | –
AGAAACUACGAGAAGGACAUGUGGUCCUUCUAAAACAUGAGGAUCACCCAUGUAGGAUAUCGUAGUUUCAGGAUCGUGAGAUCA | 35.5 | 7.27 | – | –
AGAAAGUCAGGAUAUCAGAAUAAGUCGAAAACGACUAGUAAUGAGAAGGGACAUGAGGAUCACCCAUGUAAGAA | 30.6 | 37.4 | – | –
AGAAAUUAGUGAGGAUAUGCAUAAUAUUUAGCUGCAGAAGGCACGGACCACAAGACAUGAGGAUCACCCAUGUGGAAUAUAGAU | 20.1 | 23.4 | – | –
AGAAGUUUGUAGAAGGACGACUAAUUUGUAUUCGUAGGAUAUACUAUUUACAUGAGGAUCACCCAUGUUUUUAUGGAACAAUGU | 11.9 | 17.2 | – | –
AGAAUGGGCGAGAAGGGAGUACAUGAGGAUCACCCAUGUGGUUCAUGGUGCUCAGGAUAUCGAUAGACCAAGGAGAGCCUUUGG | 21.9 | 185 | – | –
AGAGAAUACUCAGGAUAUCUUAAUAGAAAGAGUAGAGAAGGGAGACAUGAGGAUCACCCAUGUGAAGUCUUGAGACUACAUGGU | 367 | 470 | – | –
AGAGACCUCACAGGAUAUGCUGGACUUUGUCCAGCAGAAGGGUGAAAACAUGAGGAUCACCCAUGUAUGGUCUCCAAAUUUAAA | – | – | 186 | 12.1
AGAGACUUGGGAGGAUAUGCCUGAUGGACACGGGCAGAAGGCCCAAACAUGAGGAUCACCCAUGUAUCUACGCCUUGAACGGGC | – | – | 236 | 17.7
AGAGCCGGCACUGAGGAUAUUCAUAUUAAAACAUGAGGAUCACCCAUGUAGGCCAGAAGGCCUUGGGAGAAGGCAGGUCGGCUCU | – | – | 407 | 29.5
AGAGUGACAGGAUAUUGGAUUCCUAACAUGAGGAUCACCCAUGUAGUACGGUACUACUGUCAAGAAGGGUCACUCU | 75.8 | 68.8 | – | –
AGAGUUGACUCAGGAUAUACGGGAAUGUGCCGCGACAUGAGGAUCACCCAUGUAGAAGGGAGAGAGAAGAAGAGAUGUAGAAGA | 56.1 | 54 | – | –
AGAGUUUCGUUGUGACCCAUUCACAUGAGGAUCACCCAUGUAGAGGAUAUAAGUCACCACGGUACUUAGAAGGCUGCAGGUGUG | 6.83 | 12.5 | – | –
AGAUAACAUGUAGGAUAUCGAGGCCUGAGGCCUCGAGAAGGACAUGAGGAUCACCCAUGUUUGCCGAGCAUGGAAUCCCGCACU | 58.6 | 425 | – | –
AGAUCACAUGAGGAUCACCCAUGUGAGGAUAUGGACUGAAGAGCUUCGGCUCUUCAGUCCAGAAGGCACUAUGA | 27.3 | 35 | – | –
